Measurements reported in PMC3174326 (Journal of medicinal chemistry, 2011).
Where a SMILES comes first, the peptide text is derived from it. The star is where a group is joined. X1 = O=C(NCCCN*)c1ccc(-c2n[nH]c3ccccc23)cc1

Experiments:
JNK1 = JNK1 (Homo sapiens, UniProt P45983); type: biochemical; details: for IC50: read-out: Kinase Inhibition IC50, JNK1 phosphorylation of ATF2, TR-FRET
NONcNZO10/LtJ mice = assay: Glucose tolerance test in type 2 diabetes mouse model; type: in vivo; details: 25 mg/kg i.p. daily, 26-week-old NONcNZO10/LtJ mice, 2 g/kg D-glucose i.p.
Method in brief: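 Male 26-week-old NONcNZO10/LtJ mice, glucose intolerant, received test compound daily by i.p. injection alongside vehicle-treated controls. After a 16 h fast, mice were given D-glucose i.p. Blood was sampled at set time points and glucose read with a hand-held meter. Treated and vehicle groups were compared by two-way ANOVA using all measurements.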

GST-JNK1 = GST-JNK1 (UniProt P45983 1-427); assay: DELFIA
GST-JNK1, sequence (P45983 whole entry): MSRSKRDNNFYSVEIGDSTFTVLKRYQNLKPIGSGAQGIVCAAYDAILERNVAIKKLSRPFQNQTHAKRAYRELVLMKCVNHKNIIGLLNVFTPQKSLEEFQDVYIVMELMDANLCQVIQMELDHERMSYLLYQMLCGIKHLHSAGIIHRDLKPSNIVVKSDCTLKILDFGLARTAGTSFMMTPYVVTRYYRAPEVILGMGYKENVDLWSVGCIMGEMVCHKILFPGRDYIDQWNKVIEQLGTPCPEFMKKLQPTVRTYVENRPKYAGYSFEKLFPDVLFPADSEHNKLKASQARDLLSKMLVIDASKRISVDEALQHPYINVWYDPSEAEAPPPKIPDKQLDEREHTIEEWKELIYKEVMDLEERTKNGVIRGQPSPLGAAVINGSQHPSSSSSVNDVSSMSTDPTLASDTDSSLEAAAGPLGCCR

JNK1, sequence (P45983 whole entry): as above

Row | Molecule | improvement of kinase inhibition properties compared with 20 (JNK1; 9 versus 20, Figure 1e) | IC50 (JNK1) [µM] | glucose tolerance / restoring normoglycemia (NONcNZO10/LtJ mice) | IC50 (GST-JNK1) [µM]
1 | CC(C)CC(NC(=O)C(CC(N)=O)NC(=O)C(CC(C)C)NC(=O)C(NC(=O)C(NC(=O)C1CCCN1C(=O)C(N)CCCNC(=N)N)C(C)O)C(C)O)C(=O)NCC(=O)NCC(=O)NCCCNC(=O)c1ccc(-c2n[nH]c3ccccc23)cc1 (centres unmarked) [compound 9] (H-RPTTLNLGG-X1; configuration not given here) | over 100 fold | 0.0007 |  | 
2 | Ac-tdqsrpvqpflnlttprrprpprrrqrrkkrg-OH (Ac-TDQSRPVQPFLNLTTPRRPRPPRRRQRRKKRG-OH; also: lowercase letters in name, meaning not given here) [compound 11] |  | > 50 | observed shortcoming | 
3 | Ac-RPTTLNL-OH [10 (Ac-RPTTLNL-OH)] |  |  |  | 4.5
